Assay outcomes from PubChem BioAssay.
This is a sample that favours compounds with a hit; in the whole collection about 2.4% have one here.
PGC1a acetyl inh – inhibitors of PGC1a acetylation signal, primary screen, cell-based, U2OS, AlphaScreen, inhibitor mode; AlphaScreen anti-acetyl-lysine; with virally co-expressed GCN5 acetyltransferase; inhibition, % at 15.6 µM; 0.17% of 350,000 active;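 active = every replicate shows inhibition of at least 40%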;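 also: 0% = neutral control wells and 100% = positive control wells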
ARNT TACC3 PPI – disruptors of ARNT/TACC3 protein interaction, primary screen, biochemical, AlphaScreen, single concentration; AlphaScreen His-ARNT PAS-B/GST-TACC3 binding, luminescence; TACC3 fragment carries E629A point mutation; inhibition, % at 9.99 µM; 0.66% of 390,000 active;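 active = mean inhibition of replicates at least 50% and at least half of replicates each reaching 50%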;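 also: 0% = complete ARNT plus TACC3 wells and 100% = ARNT alone without TACC3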
rRNA inh HTS – reduced GFP signal of wild-type E. coli, primary screen, bacterial rRNA inhibitor project, GFP/RFP fluorescence, OD600, single point; GFP signal change (wild-type ribosome), % (test concentration not listed); 1.6% of 350,000 active; E. coli WT GFP vs humanized-ribosome RFP mutants, 24 h; active compounds read low; DMSO median 0, no signal -100;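 active = significant combined selectivity score with lowered wild-type GFP, culture density cut under 30%, mutant RFP and density less affected; inactive = any of these conditions unmet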
CASP6 VEID inh – human caspase-6 inhibitors, primary screen, biochemical, VEID-R110 fluorescence, single point, set 2; inhibition, % at 12.5 µM; P55212; 0.53% of 350,000 active; purified caspase-6, Z-VEID-R110 cleavage fluorescence;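 active = mean inhibition across replicates at least about 35%, with every replicate also reaching that limit, limit read from the data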;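 also: 0% = median of neutral control wells and 100% = no fluorescence left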
ERAP1 inh – human ERAP1 aminopeptidase inhibitors, primary screen, biochemical, single point, plate reader; recombinant ERAP1, Leu-AMC fluorescence, 60 min; inhibition, % at 10.7 µM; Endoplasmic reticulum aminopeptidase 1 (Homo sapiens), Q9NZ08; 0.15% of 340,000 active;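 active = mean replicate inhibition of at least 30%, or all replicates individually reaching that 30% level; inactive = mean below 30% and not every replicate reaching it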;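 also: 0% = neutral control wells and 100% = L-leucinethiol positive control wells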
S100A4 inh HTS – inhibitors of S100A4-myosin IIA peptide binding, primary screen, biochemical, fluorescence polarization, TAMRA-MyoIIA peptide; 0.14% of 360,000 active; Protein S100-A4 (Homo sapiens), P26447; inhibition, % at 10.7 µM;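 active = mean inhibition of at least 70% across replicates, with every replicate also reaching that level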
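Material: S100A4 monomer protein / Buffer or medium: 50 mM HEPES pH 7.2, 10 mM CaCl2, 100 mM KCl / Times: 5 min incubation before reading / Benchmarks: neutral control DMSO, positive control TFP / Reagent: labelled myosin peptide probe, 5 nM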
The depositor's hits bear a star; / = no result given; ! = a repeat was not active.

SMILES	PGC1a acetyl inh	ARNT TACC3 PPI	rRNA inh HTS	CASP6 VEID inh	ERAP1 inh	S100A4 inh HTS
CCC(=O)N1[C@@H]2Cn3c(ccc(/C=C/c4ccccc4)c3=O)[C@H]1[C@@H](C(=O)N1CCOCC1)[C@@H]2CO	/	-7	-1	-2	2	-1
O=C(CN1C(=O)NC2(CCCCCCC2)C1=O)N1CCc2ccccc2C1	5	1	/	/	/	/
CN(C)C(=O)[C@H]1[C@H](CO)[C@H]2Cn3c(cccc3=O)[C@H]2N1CC1CCCCC1	6	/	0	2	1	-1
O=C(Nc1ccccc1N1CCN(C(=O)c2ccccc2)CC1)c1ccc([N+](=O)[O-])o1	/	2	-25*	2	0	-2
O=C(c1ccncc1)N1CC(=O)N2[C@H](C1)[C@@H](c1ccc(-c3ccccc3)cc1)[C@@H]2CO	14	/	3	-1	-2	-9
CCCn1c(SCc2nc3ccccc3s2)n[nH]c1=O	3	1	8	-1	-2	-2
Nc1nn(-c2ccccc2)c(N)c1N=Nc1cccc(F)c1	6	/	-36*	1	/	-3
S=C(Nc1ccc2nccnc2c1)N1CCOCC1	5	46*	3	9	2	-5
CO[C@@H]1CN(C)C(=O)c2cc(NC(=O)C3CC3)ccc2OC[C@H](C)N(Cc2cncnc2)C[C@H]1C	7	2	3	-5	2	-7
COc1ccc(C#Cc2ccc3c(c2)[C@]2(C(=O)N3)[C@H](c3ccc(O)cc3)N3[C@H](c4ccccc4)[C@H](c4ccccc4)OC(=O)[C@H]3[C@@H]2C(=O)NC[C@H](O)c2ccccc2)cc1	16	15	/	-2	-1	0
CCOC(=O)CN1NC2(CCCCCC2)NC1=S	-9	0	20	2	35*	-6
COc1ccc(CCNC(=O)Nc2nc(C(N)COCc3ccccc3)cs2)cc1OC (stereo unspecified)	-6	/	-14*	-1	0	4
COc1ccc(C(=O)c2cn[nH]c2-c2cc(C)ccc2O)cc1	/	3	-16*	0	-3	0
CC=Cc1ccc2n(c1=O)C[C@@H]1[C@@H](CO)[C@H](C(=O)Nc3ccccc3)N(CC)[C@H]21 (mixture of isomers)	/	/	2	0	-1	-14
O=C(C[C@H]1CC[C@@H]2[C@H](COC[C@H](O)CN2C(=O)Nc2ccc(Cl)cc2)O1)NCC1CC1	2	10	-24*	-1	0	-2
C/C(=N/OC(=O)c1ccccc1Br)c1ccc(C)cc1	4	-1	-18*	-3	0	-3
Cc1ccc(CS(=O)Cc2ccc(C(=O)NCCc3ccccc3)o2)cc1 (stereo unspecified)	4	-3	-22*	2	-2	-4
CCOC(=O)C1=C2c3ccc4ccccc4c3CC(C)(C)N2C(=O)C1=O	/	-3	-29*	4	-8	7
O=C(CCCC(=O)N/N=C\c1ccccn1)N/N=C\c1ccccn1	/	15	/	0	5	-1
CN(C)C(=O)c1ccc(-c2ccc3c(c2)[C@H]2[C@H](CCN2Cc2cncnc2)[C@H](CO)N3)cc1	10	24	5	/	/	/
C[C@@H]1CCCCO[C@H](CN(C)Cc2ccc3c(c2)OCO3)[C@@H](C)CN([C@@H](C)CO)C(=O)c2cc(NS(=O)(=O)c3ccccc3)ccc2O1	-12	6	4	35*	-5	-3
O=c1cnnc(N/N=C/c2cccs2)[nH]1	/	62*	13	2	-1	1
COc1cccc(C(NC(=O)C2CCN(CCCOc3ccccc3)CC2)c2ccccn2)c1 (stereo unspecified)	/	/	6	38*	-6	-4
Cc1ccc(/C=C/C(=O)c2ccc(C)cc2)cc1	/	-5	/	/	/	/
CCOC(=O)N1CCN(C(=O)COc2cccc3c2CCN(Cc2ccccc2C)C3=O)CC1	/	-2	/	/	/	/
SMILES	PGC1a acetyl inh	ARNT TACC3 PPI	rRNA inh HTS	CASP6 VEID inh	ERAP1 inh	S100A4 inh HTS
COc1ccc(NC(=O)Nc2ccc3c(c2)[C@@H]2C[C@H](CC(=O)N4CCOCC4)O[C@H](CO)[C@@H]2O3)cc1	-7	5	-1	/	/	/
Cc1cccc(NC(=O)/C(C#N)=C/c2ccccc2Cl)n1	/	-6	-22*	4	-3	-1
Cc1cccc(/C=N/NC(=O)c2ccncc2)n1	/	63*	4	0	-1	11
Cc1ccc(-n2c(C3CC3c3ccc(Cl)cc3)n[nH]c2=S)cc1 (stereo unspecified)	2	-8	-33*	7	-1	3
O=C(O)COc1ccc(/C=N/NC(=O)COc2nsnc2N2CCOCC2)cc1	0	-8	8	-1	4	7
O=C1CCCn2cc(nn2)COC[C@@H](Cc2ccccc2)N1	/	/	4	-8	1	117*
Cc1noc(C)c1NC(=O)N(C)C[C@H]1OCCCC[C@@H](C)Oc2ccc(NC(=O)Nc3ccccc3)cc2C(=O)N([C@H](C)CO)C[C@@H]1C	-5	-10	5	/	/	/
Oc1ccccc1/C=N/Nc1nccnc1Cl	-47	67*	/	/	/	/
O=C(Cc1ccccn1)NCC[C@H]1CC[C@H](NC(=O)Nc2ccc(C(F)(F)F)cc2)[C@H](CO)O1	48*	10	1	2	-3	-5
Cc1noc(C)c1S(=O)(=O)Nc1ccc2c(c1)C(=O)N([C@H](C)CO)C[C@H](C)[C@@H](CN(C)S(=O)(=O)c1ccc(F)cc1)O2	2	4	-25*!	-1	-1	-3
CCC(=O)N(C)C[C@H]1Oc2cc(-c3ccc(C)cc3)ccc2S(=O)(=O)N([C@@H](C)CO)C[C@@H]1C	-9	0	-5	3	0	5
CCN(CC)C(=O)c1sc2nc(-c3ccccn3)[nH]c(=O)c2c1C	4	61*	-18	7	12	3
COc1ccc(C(=O)Cn2c(=N)n(C)c3ccccc32)cc1	-2	-1	7	-1	-1	7
Cc1ccc(N=c2c([N+](=O)[O-])nn(-c3ccccc3)n2O)c(C)c1	0	5	-25*	2	2	1
Oc1ccc(N2CCN(c3ccnc4cc(Cl)ccc34)CC2)cc1	/	/	-38*	1	-3	0
Cc1cc(C(=O)N/N=C/c2cccc(OC(=O)c3cccc(Br)c3)c2)n[nH]1	-1	4	6	-4	-5	-6
